# Measured values published in ChEMBL document CHEMBL3085705, “Design, chemical synthesis of 3-(9H-fluoren-9-yl)pyrrolidine-2,5-dione derivatives and biological activity against enoyl-ACP reductase (InhA) and Mycobacterium tuberculosis” (2013).
# Molecular target: T1, Enoyl-[acyl-carrier-protein] reductase [NADH] (Mycobacterium tuberculosis) (UniProt P9WGR1)
# T1 sequence (whole entry): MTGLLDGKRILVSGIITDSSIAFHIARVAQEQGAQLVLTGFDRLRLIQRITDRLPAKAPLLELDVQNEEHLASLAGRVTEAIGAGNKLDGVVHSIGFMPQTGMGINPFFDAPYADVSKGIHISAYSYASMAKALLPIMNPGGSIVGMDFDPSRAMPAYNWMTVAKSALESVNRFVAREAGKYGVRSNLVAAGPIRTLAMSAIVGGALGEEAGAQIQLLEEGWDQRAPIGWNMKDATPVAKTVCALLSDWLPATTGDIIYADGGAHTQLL
# Assay: Inhibition of Mycobacterium tuberculosis InhA expressed in Escherichia coli using trans-2-dodecenoyl-coenzyme-A as substrate at 5 uM
# Outline: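 Recombinant M. tuberculosis wild-type InhA purified from E. coli. Reaction started by adding InhA (100 nM final) to DD-CoA (50 μM final), NADH (250 μM final) and inhibitor in 30 mM PIPES, 150 mM NaCl, pH 6.8. Percent inhibition taken from initial velocity against a no-inhibitor control. Run in triplicate.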
row,SMILES,inhibition [%]
1,O=C1CC(C2c3ccccc3-c3ccccc32)C(=O)N1c1cc(Cl)cc(Cl)c1 (stereo not given),31

# System: Mycobacterium tuberculosis
# Assay: Antimicrobial activity against Mycobacterium tuberculosis H37Rv by two-fold serial dilution method
# Format: functional
# Outline: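 Compounds dissolved in DMSO. Single colony grown in Middlebrook 7H9 with 0.05% Tween 80 and 10% OADC at 37 °C, no shaking, to ~10^8 CFU/mL (OD600 0.8–1.0). Diluted to ~10^7 CFU/mL; 1 μL streaked onto 7H11 agar (0.5% glycerol, 10% OADC) with two-fold serial compound dilutions. MIC is the lowest concentration inhibiting growth. Repeated three times.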
row,SMILES,MIC [µM]
1,O=C1CC(C2c3ccccc3-c3ccccc32)C(=O)N1c1cc(Cl)cc(Cl)c1 (stereo not given),19.6
2,COc1cc(CN2C(=O)CC(C3c4ccccc4-c4ccccc43)C2=O)cc(OC)c1 (stereo not given),> 38.7
3,O=C(CC(C(=O)O)C1c2ccccc2-c2ccccc21)Nc1ccc(F)cc1 (stereo not given),42.6
4,O=C1CC(C2c3ccccc3-c3ccccc32)C(=O)N1 (stereo not given),30.4
5,O=C(Cc1ccccc1)N1C(=O)CC(C2c3ccccc3-c3ccccc32)C1=O (stereo not given),41.9
6,CCCCCCCCCN1C(=O)CC(C2c3ccccc3-c3ccccc32)C1=O (stereo not given),41.1
7,O=C1CC(C2c3ccccc3-c3ccccc32)C(=O)N1C(=O)c1ccccc1 (racemic),5.4
8,O=C(CC(C(=O)O)C1c2ccccc2-c2ccccc21)NNC(=O)c1ccncc1 (stereo not given),10
9,O=C1CC(C2c3ccccc3-c3ccccc32)C(=O)N1CCc1c[nH]c2ccccc12 (stereo not given),> 39.4
10,O=C1CC(C2c3ccccc3-c3ccccc32)C(=O)N1c1ccc(F)cc1 (stereo not given),> 44.8
11,O=C(CC(C(=O)O)C1c2ccccc2-c2ccccc21)NCCc1c[nH]c2ccccc12 (stereo not given),37.7
12,COc1cc(N2C(=O)CC(C3c4ccccc4-c4ccccc43)C2=O)cc(OC)c1OC (stereo not given),37.3
13,O=C(c1ccc2[nH]ccc2c1)N1CCN(C2c3ccccc3-c3ccccc32)CC1,> 40.7
14,O=C1CC(C2c3ccccc3-c3ccccc32)C(=O)N1C(=O)c1ccc2[nH]ccc2c1 (stereo not given),39.4
15,"O=C1CC(C2c3ccccc3-c3ccccc32)C(=O)N1Cc1ccccc1 (single isomer, unassigned)",45.3
16,O=C(CN1C(=O)CC(C2c3ccccc3-c3ccccc32)C1=O)c1ccccc1 (stereo not given),> 41.9
17,O=C(CC(C(=O)O)C1c2ccccc2-c2ccccc21)Nc1cc(Cl)cc(Cl)c1 (stereo not given),4.7
18,O=C(O)CC(C(=O)O)C1c2ccccc2-c2ccccc21 (stereo not given),28.3
19,CCCCCCCCC(=O)N1C(=O)CC(C2c3ccccc3-c3ccccc32)C1=O (stereo not given),39.7
